Consider one molecule from ChEMBL document CHEMBL3232879, “4,5,6,7-Tetrahydro-isoxazolo-[4,5-c]-pyridines as a new class of cytotoxic Hsp90 inhibitors” (Eur J Med Chem, 2014).

One assay concerns the target Histone deacetylase 1 (Homo sapiens, UniProt Q13547). Kind of assay: Inhibition of human HDAC-1 using RHKK(Ac) as substrate.
A further assay relates to NCI-H460. The experiment in a line: Cytotoxicity against human NCI-H460 cells assessed as growth inhibition after 72 hrs by sulforhodamine B assay. The assay is classed as functional, cell-based. The settings on record: NCI-H460, 72 h. Summed up: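 Log-phase NCI-H460 cells seeded, drug added 24 h later, exposed 72 h. Survival read by sulforhodamine B staining. IC50 fitted by curve analysis as the concentration halving cell number relative to untreated controls.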
In general terms: In SRB staining, fixed cells bind dye roughly in proportion to their protein.

Assay [1] deals with Heat shock protein HSP 90-alpha (Homo sapiens, UniProt P07900). Kind of assay: Displacement of GM-FTC from Hsp90-alpha (unknown origin) after 4 hrs by fluorescence polarization assay. (Polarisation of emitted light reports the rotation of a fluorescent probe.)
In the next assay the target is Histone deacetylase 2 (Homo sapiens, UniProt Q92769). The experiment in a line: Inhibition of human HDAC-2 using RHKK(Ac) as substrate.
Histone deacetylase 2, sequence (Q92769 whole entry): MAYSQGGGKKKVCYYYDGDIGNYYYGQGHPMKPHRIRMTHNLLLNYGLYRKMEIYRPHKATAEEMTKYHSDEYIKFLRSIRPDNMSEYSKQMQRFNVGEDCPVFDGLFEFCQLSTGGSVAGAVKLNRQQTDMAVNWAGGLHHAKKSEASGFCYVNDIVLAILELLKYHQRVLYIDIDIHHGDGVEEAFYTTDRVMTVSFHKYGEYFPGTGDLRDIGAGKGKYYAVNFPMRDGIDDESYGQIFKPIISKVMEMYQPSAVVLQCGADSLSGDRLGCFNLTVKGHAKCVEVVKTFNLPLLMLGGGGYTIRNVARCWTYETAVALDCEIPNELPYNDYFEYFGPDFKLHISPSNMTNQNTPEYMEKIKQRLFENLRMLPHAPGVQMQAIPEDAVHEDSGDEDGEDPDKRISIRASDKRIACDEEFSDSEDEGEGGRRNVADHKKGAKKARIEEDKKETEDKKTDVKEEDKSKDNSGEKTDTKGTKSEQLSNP
Assay [2] deals with Histone deacetylase 3/Nuclear receptor corepressor 2 (HDAC3/NCoR2) (Homo sapiens, UniProt O15379). The experiment in a line: Inhibition of human HDAC-3/NCOR-2 using RHKK(Ac) as substrate. It counts as protein-complex assay.
Histone deacetylase 3/Nuclear receptor corepressor 2 (HDAC3/NCoR2), sequence (O15379 whole entry): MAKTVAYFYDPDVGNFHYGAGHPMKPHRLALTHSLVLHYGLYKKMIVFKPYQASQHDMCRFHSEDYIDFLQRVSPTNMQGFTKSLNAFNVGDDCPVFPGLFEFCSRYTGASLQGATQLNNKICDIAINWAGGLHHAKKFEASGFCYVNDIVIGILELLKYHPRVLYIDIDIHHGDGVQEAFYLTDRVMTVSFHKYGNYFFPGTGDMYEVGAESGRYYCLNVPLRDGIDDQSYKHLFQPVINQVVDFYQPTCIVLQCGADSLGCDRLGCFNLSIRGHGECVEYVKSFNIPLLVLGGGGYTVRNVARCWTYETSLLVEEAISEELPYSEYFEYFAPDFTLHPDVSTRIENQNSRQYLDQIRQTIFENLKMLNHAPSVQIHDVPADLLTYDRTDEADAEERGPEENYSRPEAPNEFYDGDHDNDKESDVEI
Histone deacetylase 3/Nuclear receptor corepressor 2 (HDAC3/NCoR2), sequence (Q9Y618 whole entry, further chain): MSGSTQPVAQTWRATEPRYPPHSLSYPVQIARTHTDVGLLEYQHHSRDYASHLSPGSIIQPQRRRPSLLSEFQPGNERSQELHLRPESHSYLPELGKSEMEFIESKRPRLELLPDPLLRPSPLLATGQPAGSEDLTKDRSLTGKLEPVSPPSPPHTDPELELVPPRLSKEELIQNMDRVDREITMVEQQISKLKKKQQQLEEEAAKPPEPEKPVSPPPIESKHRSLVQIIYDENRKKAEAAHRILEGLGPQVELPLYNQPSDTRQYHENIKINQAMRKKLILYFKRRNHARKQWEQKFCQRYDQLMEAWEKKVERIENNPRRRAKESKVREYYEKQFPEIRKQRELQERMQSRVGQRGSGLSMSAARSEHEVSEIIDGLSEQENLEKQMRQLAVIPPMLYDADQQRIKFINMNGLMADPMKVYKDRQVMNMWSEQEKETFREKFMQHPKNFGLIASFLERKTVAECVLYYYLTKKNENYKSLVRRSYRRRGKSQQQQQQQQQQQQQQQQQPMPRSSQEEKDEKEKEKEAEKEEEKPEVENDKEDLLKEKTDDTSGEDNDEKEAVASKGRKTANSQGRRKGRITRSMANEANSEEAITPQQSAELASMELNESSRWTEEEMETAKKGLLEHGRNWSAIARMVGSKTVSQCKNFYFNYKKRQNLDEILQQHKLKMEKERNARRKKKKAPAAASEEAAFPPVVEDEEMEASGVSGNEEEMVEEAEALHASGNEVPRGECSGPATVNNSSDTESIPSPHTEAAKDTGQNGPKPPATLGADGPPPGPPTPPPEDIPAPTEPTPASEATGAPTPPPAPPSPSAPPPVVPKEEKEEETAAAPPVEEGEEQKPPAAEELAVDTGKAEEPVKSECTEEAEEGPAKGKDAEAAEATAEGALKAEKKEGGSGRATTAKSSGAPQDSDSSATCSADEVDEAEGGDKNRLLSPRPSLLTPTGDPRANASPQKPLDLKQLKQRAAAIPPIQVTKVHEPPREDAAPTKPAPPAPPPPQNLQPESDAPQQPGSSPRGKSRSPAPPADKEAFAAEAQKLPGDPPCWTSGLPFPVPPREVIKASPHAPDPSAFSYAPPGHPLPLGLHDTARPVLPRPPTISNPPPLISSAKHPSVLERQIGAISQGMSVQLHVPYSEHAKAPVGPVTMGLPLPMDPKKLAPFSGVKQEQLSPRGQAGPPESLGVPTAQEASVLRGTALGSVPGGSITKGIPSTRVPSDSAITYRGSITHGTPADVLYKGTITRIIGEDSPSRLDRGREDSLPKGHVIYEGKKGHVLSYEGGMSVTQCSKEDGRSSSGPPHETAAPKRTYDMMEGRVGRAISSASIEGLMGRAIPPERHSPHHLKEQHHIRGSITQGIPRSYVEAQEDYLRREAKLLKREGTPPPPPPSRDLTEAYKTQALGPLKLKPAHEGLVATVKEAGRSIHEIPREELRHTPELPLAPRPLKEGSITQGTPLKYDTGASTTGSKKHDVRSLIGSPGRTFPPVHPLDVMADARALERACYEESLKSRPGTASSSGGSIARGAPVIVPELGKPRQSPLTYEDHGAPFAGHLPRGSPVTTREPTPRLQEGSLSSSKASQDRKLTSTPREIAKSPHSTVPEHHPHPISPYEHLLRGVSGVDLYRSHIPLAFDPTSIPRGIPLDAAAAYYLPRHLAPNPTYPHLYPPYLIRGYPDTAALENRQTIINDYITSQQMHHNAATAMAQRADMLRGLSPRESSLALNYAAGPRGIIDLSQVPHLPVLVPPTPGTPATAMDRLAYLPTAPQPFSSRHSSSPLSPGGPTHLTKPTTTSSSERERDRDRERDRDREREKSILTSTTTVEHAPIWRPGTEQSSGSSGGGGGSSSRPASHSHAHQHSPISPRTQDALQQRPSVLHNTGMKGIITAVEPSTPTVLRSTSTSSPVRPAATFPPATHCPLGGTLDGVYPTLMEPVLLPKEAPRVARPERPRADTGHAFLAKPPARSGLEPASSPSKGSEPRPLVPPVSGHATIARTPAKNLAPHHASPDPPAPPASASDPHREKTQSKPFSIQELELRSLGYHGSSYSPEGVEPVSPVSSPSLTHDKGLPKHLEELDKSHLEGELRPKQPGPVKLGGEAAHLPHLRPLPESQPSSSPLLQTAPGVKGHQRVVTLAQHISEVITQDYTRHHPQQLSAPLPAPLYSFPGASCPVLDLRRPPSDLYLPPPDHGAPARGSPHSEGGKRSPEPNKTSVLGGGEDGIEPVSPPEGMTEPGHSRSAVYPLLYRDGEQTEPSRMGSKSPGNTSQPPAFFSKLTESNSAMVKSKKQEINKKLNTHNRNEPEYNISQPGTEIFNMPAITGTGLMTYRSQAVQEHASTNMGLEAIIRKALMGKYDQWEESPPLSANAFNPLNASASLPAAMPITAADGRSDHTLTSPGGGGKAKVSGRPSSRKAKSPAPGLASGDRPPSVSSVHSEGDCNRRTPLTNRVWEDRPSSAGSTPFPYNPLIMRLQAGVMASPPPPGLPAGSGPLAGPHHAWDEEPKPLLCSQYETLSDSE
A further assay addresses Histone deacetylase 4 (Homo sapiens, UniProt P56524). Kind of assay: Inhibition of human HDAC-4 using RHKK(Ac) as substrate.
The target in the next assay is Histone deacetylase 5 (Homo sapiens, UniProt Q9UQL6). Kind of assay: Inhibition of human HDAC-5 using RHKK(Ac) as substrate.
Histone deacetylase 5, sequence (Q9UQL6 whole entry): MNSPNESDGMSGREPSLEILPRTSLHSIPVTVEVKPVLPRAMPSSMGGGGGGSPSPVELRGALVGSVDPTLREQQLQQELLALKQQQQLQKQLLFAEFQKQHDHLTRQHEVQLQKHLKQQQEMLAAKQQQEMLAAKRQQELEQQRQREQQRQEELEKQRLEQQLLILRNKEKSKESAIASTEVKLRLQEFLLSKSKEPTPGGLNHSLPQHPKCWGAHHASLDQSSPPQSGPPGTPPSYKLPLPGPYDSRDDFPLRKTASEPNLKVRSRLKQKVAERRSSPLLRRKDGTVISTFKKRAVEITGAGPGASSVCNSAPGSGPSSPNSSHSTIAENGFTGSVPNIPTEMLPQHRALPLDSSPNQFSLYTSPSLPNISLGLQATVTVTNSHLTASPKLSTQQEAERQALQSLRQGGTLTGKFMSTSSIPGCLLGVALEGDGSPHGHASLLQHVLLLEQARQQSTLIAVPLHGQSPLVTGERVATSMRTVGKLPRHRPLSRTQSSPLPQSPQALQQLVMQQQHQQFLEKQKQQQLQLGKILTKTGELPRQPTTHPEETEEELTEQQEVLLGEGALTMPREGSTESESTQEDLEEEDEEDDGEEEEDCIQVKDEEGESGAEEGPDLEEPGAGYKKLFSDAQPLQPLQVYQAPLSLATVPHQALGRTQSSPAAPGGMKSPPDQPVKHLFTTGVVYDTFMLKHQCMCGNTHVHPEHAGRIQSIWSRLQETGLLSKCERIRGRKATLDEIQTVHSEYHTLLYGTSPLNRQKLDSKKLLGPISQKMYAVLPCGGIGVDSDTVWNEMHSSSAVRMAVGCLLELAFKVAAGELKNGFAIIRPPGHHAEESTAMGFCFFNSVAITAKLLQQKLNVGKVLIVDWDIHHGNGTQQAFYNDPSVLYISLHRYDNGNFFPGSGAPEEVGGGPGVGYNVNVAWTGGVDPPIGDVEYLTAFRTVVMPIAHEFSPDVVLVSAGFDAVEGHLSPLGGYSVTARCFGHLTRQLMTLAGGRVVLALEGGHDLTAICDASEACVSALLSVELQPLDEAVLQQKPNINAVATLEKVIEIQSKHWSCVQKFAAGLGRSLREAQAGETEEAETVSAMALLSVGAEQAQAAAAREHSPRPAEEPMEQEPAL
Assay [3] addresses T1, Protein deacetylase HDAC6 (Homo sapiens, UniProt Q9UBN7).
T1 sequence (Q9UBN7 whole entry): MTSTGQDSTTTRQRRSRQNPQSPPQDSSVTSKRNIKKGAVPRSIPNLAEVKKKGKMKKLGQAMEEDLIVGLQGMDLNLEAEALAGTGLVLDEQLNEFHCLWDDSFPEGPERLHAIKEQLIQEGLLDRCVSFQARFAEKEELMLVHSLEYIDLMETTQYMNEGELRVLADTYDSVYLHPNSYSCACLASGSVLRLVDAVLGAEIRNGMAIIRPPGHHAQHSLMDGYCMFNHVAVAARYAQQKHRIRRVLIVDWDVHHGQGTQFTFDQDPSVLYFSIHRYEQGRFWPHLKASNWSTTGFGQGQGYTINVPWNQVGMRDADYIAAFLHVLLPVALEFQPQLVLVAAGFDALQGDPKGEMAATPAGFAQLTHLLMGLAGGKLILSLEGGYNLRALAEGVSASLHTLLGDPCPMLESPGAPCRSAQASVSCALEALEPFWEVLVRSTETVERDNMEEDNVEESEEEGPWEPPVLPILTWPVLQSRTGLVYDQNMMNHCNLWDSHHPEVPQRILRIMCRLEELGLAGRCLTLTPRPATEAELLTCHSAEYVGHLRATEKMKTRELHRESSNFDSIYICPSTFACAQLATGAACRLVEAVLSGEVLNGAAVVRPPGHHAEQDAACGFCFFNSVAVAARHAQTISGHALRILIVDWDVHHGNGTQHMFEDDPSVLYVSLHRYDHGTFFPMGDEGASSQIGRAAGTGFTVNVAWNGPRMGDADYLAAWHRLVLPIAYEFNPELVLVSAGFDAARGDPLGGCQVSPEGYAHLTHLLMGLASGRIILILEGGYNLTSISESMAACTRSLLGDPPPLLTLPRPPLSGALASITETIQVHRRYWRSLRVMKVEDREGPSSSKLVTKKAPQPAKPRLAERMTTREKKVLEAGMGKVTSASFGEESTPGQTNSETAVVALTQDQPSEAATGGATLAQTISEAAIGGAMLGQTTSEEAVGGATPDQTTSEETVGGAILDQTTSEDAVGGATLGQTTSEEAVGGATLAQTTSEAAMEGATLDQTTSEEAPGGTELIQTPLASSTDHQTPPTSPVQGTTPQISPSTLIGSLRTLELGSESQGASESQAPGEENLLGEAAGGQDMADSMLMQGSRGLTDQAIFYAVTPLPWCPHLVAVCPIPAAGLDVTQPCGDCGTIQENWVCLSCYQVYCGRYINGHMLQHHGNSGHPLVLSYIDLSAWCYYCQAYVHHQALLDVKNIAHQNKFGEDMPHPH
The experiment in a line: Inhibition of human HDAC-6 using RHKK(Ac) as substrate.

For another assay, the target named is T2, Histone deacetylase 8 (Homo sapiens, UniProt Q9BY41).
T2 sequence (Q9BY41 whole entry): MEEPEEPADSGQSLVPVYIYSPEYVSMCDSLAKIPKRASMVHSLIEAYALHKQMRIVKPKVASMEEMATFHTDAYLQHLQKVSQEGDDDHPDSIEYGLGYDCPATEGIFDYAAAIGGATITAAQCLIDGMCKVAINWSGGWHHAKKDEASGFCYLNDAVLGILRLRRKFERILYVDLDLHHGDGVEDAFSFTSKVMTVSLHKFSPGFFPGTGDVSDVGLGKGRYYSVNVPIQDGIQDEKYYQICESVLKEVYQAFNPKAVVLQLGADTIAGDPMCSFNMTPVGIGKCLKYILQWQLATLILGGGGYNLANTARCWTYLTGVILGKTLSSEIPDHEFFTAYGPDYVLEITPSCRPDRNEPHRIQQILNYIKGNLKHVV
Kind of assay: Inhibition of human HDAC-8 using RHK(Ac)K(Ac) as substrate.

The target in assay [4] is T3, Polyamine deacetylase HDAC10 (Homo sapiens, UniProt Q969S8).
T3 sequence (Q969S8 whole entry): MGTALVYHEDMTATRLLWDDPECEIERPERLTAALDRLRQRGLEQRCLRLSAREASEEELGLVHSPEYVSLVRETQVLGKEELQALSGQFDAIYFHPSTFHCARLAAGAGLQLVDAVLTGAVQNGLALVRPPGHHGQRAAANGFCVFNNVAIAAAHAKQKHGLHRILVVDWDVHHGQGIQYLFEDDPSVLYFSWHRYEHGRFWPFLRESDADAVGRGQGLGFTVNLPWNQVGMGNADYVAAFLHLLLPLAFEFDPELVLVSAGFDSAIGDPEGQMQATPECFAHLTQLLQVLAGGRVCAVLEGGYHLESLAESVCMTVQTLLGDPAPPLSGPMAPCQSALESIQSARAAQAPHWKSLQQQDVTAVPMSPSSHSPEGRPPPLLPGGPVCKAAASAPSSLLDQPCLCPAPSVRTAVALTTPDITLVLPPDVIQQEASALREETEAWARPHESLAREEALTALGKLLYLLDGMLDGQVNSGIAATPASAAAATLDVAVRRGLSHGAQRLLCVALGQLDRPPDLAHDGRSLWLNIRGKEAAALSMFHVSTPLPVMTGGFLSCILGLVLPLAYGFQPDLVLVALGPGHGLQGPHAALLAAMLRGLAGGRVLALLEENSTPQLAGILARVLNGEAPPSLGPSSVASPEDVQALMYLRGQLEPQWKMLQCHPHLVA
The experiment in a line: Inhibition of human HDAC-10 using RHKK(Ac) as substrate.

Histone deacetylase 1, sequence (Q13547 whole entry): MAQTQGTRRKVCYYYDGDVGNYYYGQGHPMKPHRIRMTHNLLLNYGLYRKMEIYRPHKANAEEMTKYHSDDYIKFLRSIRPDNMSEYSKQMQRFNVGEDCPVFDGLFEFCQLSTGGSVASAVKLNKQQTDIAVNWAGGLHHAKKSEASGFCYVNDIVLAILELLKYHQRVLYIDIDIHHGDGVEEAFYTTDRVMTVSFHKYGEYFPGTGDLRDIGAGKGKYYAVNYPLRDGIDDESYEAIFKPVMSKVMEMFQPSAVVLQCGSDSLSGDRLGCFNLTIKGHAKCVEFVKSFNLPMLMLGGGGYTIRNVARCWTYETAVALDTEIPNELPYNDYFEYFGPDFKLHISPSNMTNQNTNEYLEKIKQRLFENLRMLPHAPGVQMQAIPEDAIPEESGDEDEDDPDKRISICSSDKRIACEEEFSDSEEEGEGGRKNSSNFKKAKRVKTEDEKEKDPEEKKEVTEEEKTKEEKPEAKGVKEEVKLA

Consider `CC(C)c1cc(C(=O)N2CCc3onc(C(=O)NCCCCCCC(=O)NO)c3C2)c(O)cc1O`, for which the IC50 on Histone deacetylase 1 came to 2030 nM; in the assay with NCI-H460, 3900 nM; in assay [1] it was 33 nM; on Histone deacetylase 2, 9490 nM; in assay [2], 4230 nM; at Histone deacetylase 4, 75900 nM. Besides, the IC50 against Histone deacetylase 5 turned out to be 1580 nM; in assay [3] it was 4.1 nM; against Histone deacetylase 8, 1760 nM; in [4], 886 nM.

The term IC50 denotes the midpoint of a concentration-inhibition curve.
